Each structure is given as a SMILES string. Values after ≈ are worked out from the molar mass of the structure shown.

For data set [1], the system named is Human immunodeficiency virus 1. The data set can be described thus: Antiviral activity against HIV-1, IIIB, in MT-4 Cells. Type of data set: functional, organism-based. As to conditions: Human immunodeficiency virus 1, MT4. In outline: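 HIV-1 strain IIIB-induced cytopathic effect in HTLV-I-transformed MT4 cells. Virus adsorbed to cells at 1 × 10⁶ cells/mL, 37 °C, 1 h. Compounds added postadsorption, final 1 × 10⁵ cells/mL. Inoculum set to kill 90% of cells in 5 days. Mock-infected and compound-only controls run. DMSO ≤0.3%, medium with 10% FBS. Viability read by MTT after 5 days. Mean of repeat determinations.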

The nature of data set [2]: Oral Bioavailability was measured as Maximal observed concentration (Cmax) value at dose 125 mg/kg; b denotes No compound detectable in blood above the detection limit of 0.1 uM. Type of data set: ADME, organism-based. Set-up: dose 125 mg/kg, route oral. As to conditions: in vivo. In outline: (§1)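 Female Balb/c mice, fasted 24 h before and during the study, water ad libitum. Dosed by oral gavage at 125 mg/kg in a liquid formulation. Heparinized whole blood sampled at various times, methanol-extracted, cleaned on sulfobenzyl SPE, then RP-C18 HPLC with UV at 200 nm against an internal standard. Cmax taken as observed; AUC calculated. Detection limit 0.1 µM.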

Data set [3] is described as follows: Solubility (phosphate-buffered saline, pH =7.4). Type of data set: physicochemical. As to conditions: read-out: S. In outline: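 About 1 mg of lyophilized amorphous inhibitor in 1 mL PBS (pH 7.4), vortexed 1 min and sonicated 30 min at 37 °C. Filtered, then centrifuged at 100 000 rpm for 30 min. Supernatant run on RP-C18 HPLC (10 mM NH4OAc/CH3CN 50/50, UV 210 nm) and quantified by external standard. Minimum detectable 0.1 µg/mL.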

Data set [4] in a line: Oral Bioavailability was measured as area-under-curve(AUC) value at dose 125 mg/kg; b denotes No compound detectable in blood above the detection limit of 0.1 uM. Type of data set: ADME, organism-based. As to conditions: in vivo. In outline:
as §1

In data set [5] the target is T1, Human immunodeficiency virus type 1 protease (Human immunodeficiency virus 1, UniProt Q72874). Kind of data set: Binding affinity against HIV-1 protease. In outline:
(§2)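 Recombinant HIV-1 PR expressed in E. coli JM105 and purified to homogeneity. Enzyme incubated at 37 °C in 0.1 M MES, 0.37 M NaCl, 4 mM EDTA, pH 6.25, with 280 µM chromogenic nonapeptide substrate (pNph). Initial rates taken from the absorbance decrease at 298 nm. IC50 fitted, then Ki = (IC50 − Et/2)/(1 + S/Km). Mean of two determinations; DMSO ≤5%.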

The nature of data set [6]: Oral Bioavailability was measured as Maximal observed concentration (Cmax) value at dose 125 mg/kg; b = No compound detectable in blood above the detection limit of 0.1 uM. Type of data set: ADME, organism-based. Set-up: dose 125 mg/kg, route oral. To be noted: in vivo. In outline: as §1
Data set [7] in a line: Oral Bioavailability was measured as area-under-curve(AUC) value at dose 125 mg/kg; b = No compound detectable in blood above the detection limit of 0.1 uM. To be noted: in vivo. Type of data set: ADME, organism-based. In outline:
as §1

The nature of data set [8]: Oral Bioavailability was measured as area-under-curve(AUC) value at dose 125 mg/kg;b = No compound detectable in blood above the detection limit of 0.1 uM. As to conditions: in vivo. Type of data set: ADME, organism-based. In outline: as §1
Data set [9] is described as follows: Oral Bioavailability was measured as Maximal observed concentration (Cmax) value at dose 125 mg/kg;b = No compound detectable in blood above the detection limit of 0.1 uM. Type of data set: ADME, organism-based. Set-up: dose 125 mg/kg, route oral. As to conditions: in vivo. In outline: as §1
In data set [10] the target is T1, Human immunodeficiency virus type 1 protease. The data set can be described thus: Binding affinity against HIV-1 protease (HIV-1 PR); d indicates no activity at 3 uM. In outline: as §2
The subject of data set [11] is MT4. Kind of data set: Antiviral Activity against HIV-1, IIIB, in MT-4 Cells; d indicates no activity at 3 uM. Type of data set: functional, cell-based, Homo sapiens. In outline: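 MT4 cells infected with HIV-1 IIIB; virus adsorbed at 1 × 10⁶ cells/mL, 37 °C, 1 h, then plated at 1 × 10⁵ cells/mL with compound added postadsorption. Inoculum set to kill 90% of cells in 5 days. Incubated 5 days; viability of infected and mock-infected cells by MTT, read spectrophotometrically. Medium with 10% FBS; DMSO ≤0.3%. Values given as mean ± SD, n in parentheses.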

As a reminder, the IC50 is the concentration that gives 50% inhibition. Read a low IC50 as greater potency. The Ki is a measure of affinity in units of concentration, obtained from inhibition or displacement. The low end stands for a stronger hold on the target, the high end for a looser hold on the target. Molecule `CC(C)(C)[C@H](NC(=O)OCc1ccccc1)C(=O)N[C@@H](Cc1ccccc1)[C@@H](O)[C@@H](NCc1ccc(CNC(=O)CCc2nc3ccccc3[nH]2)cc1)C(=O)N[C@@H]1c2ccccc2C[C@H]1O` returned a half-maximal inhibitory concentration (IC50) in data set [1] of 161 nM. Moreover, in [2], the Cmax entry is listed as “No compound detectable”. Further, in [3], the solubility was less than 1 µM. Further, the AUC result in [4] is given as “No compound detectable”. Besides, affinity in data set [5] was put at a Ki of 4.1 nM.
For `COc1ccc(CN[C@@H](C(=O)N[C@H]2c3ccccc3C[C@H]2O)[C@H](O)[C@H](Cc2ccccc2)NC(=O)[C@@H](NC(=O)CCc2nc3ccccc3[nH]2)C(C)(C)C)cc1`, half-maximal inhibition in data set [1] (IC50) required 98 nM. The solubility in [3] stood at 12.2 µM (≈ 9.28 µg/mL). Moreover, the Cmax entry in data set [6] is recorded as “No compound detectable”. For the same molecule, the Ki in data set [5] is 9.4 nM. In addition, the AUC entry in data set [7] is reported as “No compound detectable”.
`CC(C)(C)[C@H](NC(=O)OCc1ccccc1)C(=O)N[C@@H](Cc1ccccc1)[C@@H](O)[C@@H](NCc1ccc(CNC(=O)Nc2ccccc2)cc1)C(=O)N[C@H]1c2ccccc2C[C@H]1O` came in with an IC50 in data set [1] of 175 nM. Further, the solubility in data set [3] is less than 1 µM. The AUC result in data set [8] is recorded as “No compound detectable”. Further, in [6], the Cmax result is “No compound detectable”. In addition, in [5], the inhibitory constant (Ki) stood at 3.3 nM.
For the molecule `COc1ccc(CN[C@@H](C(=O)NC2c3ccccc3C[C@H]2O)[C@H](O)[C@H](Cc2ccccc2)NC(=O)[C@@H](NC(=O)/C=C/c2ccc(OC)c(O)c2)C(C)(C)C)cc1` (stereo not given in full), the midpoint of inhibition in data set [1], the IC50, lay at 125 nM. In addition, the AUC result in data set [8] is “No compound detectable”. Moreover, the Cmax result in data set [9] is “No compound detectable”. In data set [5], the inhibition constant (Ki) was 5.8 nM.
Consider `CC(=O)NCc1ccc(CN[C@@H](C(=O)N[C@H]2c3ccccc3C[C@H]2O)[C@H](O)[C@H](Cc2ccccc2)NC(=O)[C@@H](NC(=O)OCc2ccccc2)C(C)(C)C)cc1`, for which the IC50 in data set [1] is 99 nM. In addition, the solubility in [3] was determined as 25.3 µM (≈ 19.3 µg/mL). Besides, the Cmax entry in [6] was “No compound detectable”. In data set [5], this molecule had an inhibitory constant (Ki) of 5.7 nM. The AUC result in data set [7] is “No compound detectable”.
For the molecule `CC(C)(C)[C@H](NC(=O)OCc1ccccc1)C(=O)N[C@@H](Cc1ccccc1)[C@@H](O)[C@@H](NCc1ccc(OCCN2CCOCC2)cc1)C(=O)N[C@H]1c2ccccc2C[C@H]1O`, in data set [1], the IC50 came out at 47 nM. Also, in [3], the solubility was 14.5 µM (≈ 11.9 µg/mL). Besides, in data set [6], the Cmax result is “No compound detectable”. In addition, in data set [5], the affinity, expressed as Ki, was 9.5 nM. In data set [7], the AUC entry is “No compound detectable”.
`CC(C)(C)[C@H](NC(=O)OCc1ccccc1)C(=O)N[C@@H](Cc1ccccc1)[C@@H](O)[C@@H](NCc1ccc(CNC(=O)OCc2ccccc2)cc1)C(=O)N[C@H]1c2ccccc2C[C@H]1O`: the IC50 in data set [1] was 142 nM. For the same molecule, the solubility in data set [3] was less than 1 µM. Further, the Cmax entry in data set [9] was “No compound detectable”. In addition, in data set [7], the AUC entry is reported as “No compound detectable”.
Consider `COc1ccc(CN[C@@H](C(=O)N[C@H](CO)c2ccccc2)[C@H](O)[C@H](Cc2ccccc2)NC(=O)OC(C)(C)C)cc1`, for which the inhibition constant Ki result in [10] is listed as “No activity”. The IC50 result in data set [11] is reported as “No activity”.
